Measured values from ChEMBL document CHEMBL4725470, “Synthesis and Biological Evaluation of Pyrroloindolines as Positive Allosteric Modulators of the α1β2γ2 GABA Receptor” (ACS Med Chem Lett, 2020).
Active and inactive are the calls of the source. No cut-off for these calls is given here.

Experiments:
[1] = target: T1, GABA-A receptor; alpha-1/beta-2/gamma-2 (Homo sapiens) (UniProt P14867+P47870+P18507); assay: Positive allosteric modulator activity at human alpha1beta2Sgamma2S GABA-A receptor expressed in Xenopus laevis oocytes assessed as potentiation of EC10 GABA response by two electrode voltage-clamp assay relative to control; format: cell-based; conditions: Oocyte
Method in brief: (§1)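 Same sequence as the EC50 potentiation protocol: baseline GABA doses, ligand alone, 30 s incubation, then coapplication, then two GABA check doses. Here 40 μM PAM is coapplied with an EC10–15 GABA dose. The EC10–15 for each mutant receptor was verified from full GABA dose–response curves.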

[2] = target: T1, GABA-A receptor; alpha-1/beta-2/gamma-2 (Homo sapiens); assay: Agonist activity at human alpha1beta2Sgamma2S GABA-A receptor expressed in Xenopus laevis oocytes by two electrode voltage-clamp assay; format: cell-based; conditions: Oocyte, filed as agonist
Method in brief: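 Test ligand applied alone at 40 μM to oocytes expressing human α1β2γ2 receptors. Current read by two-electrode voltage clamp and compared with GABA EC50 responses recorded in the same sequence.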

[3] = target: T1, GABA-A receptor; alpha-1/beta-2/gamma-2 (Homo sapiens); assay: Positive allosteric modulator activity at human alpha1beta2Sgamma2S GABA-A receptor expressed in Xenopus laevis oocytes assessed as potentiation of EC50 GABA response at 40 uM by two electrode voltage-clamp assay relative to control; format: cell-based; conditions: Oocyte
Method in brief: (§2)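 Two-electrode voltage clamp in oocytes. Three GABA EC50 applications set the baseline. The test ligand alone is then given at 40 μM, followed after a 30 s incubation by GABA EC50 plus 40 μM ligand. Two further GABA EC50 doses check receptor function after modulation. Result is the percent change relative to the GABA-only baseline.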

[4] = target: GABA-A receptor; GABA-A site (alpha1/beta2 interface) (Homo sapiens) (UniProt P14867+P47870); assay: Positive allosteric modulator activity at human alpha1beta2S GABA-A receptor expressed in Xenopus laevis oocytes assessed as potentiation of EC50 GABA response at 40 uM by two electrode voltage-clamp assay relative to control; format: cell-based; conditions: Oocyte; method in brief: as §2
[5] = Positive allosteric modulator activity at rat alpha1beta2gamma2L GABA-A receptor expressed in Xenopus laevis oocytes in presence of EC2-5 GABA by two-electrode voltage clamp assay; format: cell-based; conditions: Oocyte
[6] = target: T2, GABA-A receptor; alpha-1/beta-2/gamma-2 (Homo sapiens, UniProt P14867+P18507+P47870); assay: Positive allosteric modulator activity at human alpha1beta2Sgamma2S GABA-A receptor expressed in Xenopus laevis oocytes in presence of EC5 GABA by two electrode voltage-clamp assay; format: cell-based, Oocyte
T2 sequence (P14867 whole entry): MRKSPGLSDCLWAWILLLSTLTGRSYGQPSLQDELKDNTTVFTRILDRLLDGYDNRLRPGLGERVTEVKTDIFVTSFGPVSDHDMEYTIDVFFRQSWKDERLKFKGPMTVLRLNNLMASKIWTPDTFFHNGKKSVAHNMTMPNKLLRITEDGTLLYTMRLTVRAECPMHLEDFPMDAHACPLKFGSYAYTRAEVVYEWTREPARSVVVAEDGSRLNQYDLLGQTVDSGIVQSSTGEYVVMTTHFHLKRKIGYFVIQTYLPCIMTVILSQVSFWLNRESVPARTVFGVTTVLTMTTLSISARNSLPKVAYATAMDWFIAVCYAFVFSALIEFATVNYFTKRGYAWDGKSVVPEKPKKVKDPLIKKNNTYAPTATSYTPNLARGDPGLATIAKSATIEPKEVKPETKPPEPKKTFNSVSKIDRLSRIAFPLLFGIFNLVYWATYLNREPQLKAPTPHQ
T2 sequence (P47870 whole entry): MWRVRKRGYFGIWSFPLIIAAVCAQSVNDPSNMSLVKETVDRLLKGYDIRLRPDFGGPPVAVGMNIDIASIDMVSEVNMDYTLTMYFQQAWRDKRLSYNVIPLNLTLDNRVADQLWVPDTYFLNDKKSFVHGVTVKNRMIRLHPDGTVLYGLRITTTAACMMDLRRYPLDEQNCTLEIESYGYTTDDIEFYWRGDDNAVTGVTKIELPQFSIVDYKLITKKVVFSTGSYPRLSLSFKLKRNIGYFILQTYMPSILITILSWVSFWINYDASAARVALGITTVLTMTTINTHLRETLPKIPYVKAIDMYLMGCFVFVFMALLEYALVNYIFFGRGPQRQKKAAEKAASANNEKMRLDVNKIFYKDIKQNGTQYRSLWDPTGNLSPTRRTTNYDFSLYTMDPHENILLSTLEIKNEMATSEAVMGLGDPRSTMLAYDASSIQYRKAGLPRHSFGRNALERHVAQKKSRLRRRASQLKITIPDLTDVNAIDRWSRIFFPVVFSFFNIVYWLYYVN
T2 sequence (P18507 whole entry): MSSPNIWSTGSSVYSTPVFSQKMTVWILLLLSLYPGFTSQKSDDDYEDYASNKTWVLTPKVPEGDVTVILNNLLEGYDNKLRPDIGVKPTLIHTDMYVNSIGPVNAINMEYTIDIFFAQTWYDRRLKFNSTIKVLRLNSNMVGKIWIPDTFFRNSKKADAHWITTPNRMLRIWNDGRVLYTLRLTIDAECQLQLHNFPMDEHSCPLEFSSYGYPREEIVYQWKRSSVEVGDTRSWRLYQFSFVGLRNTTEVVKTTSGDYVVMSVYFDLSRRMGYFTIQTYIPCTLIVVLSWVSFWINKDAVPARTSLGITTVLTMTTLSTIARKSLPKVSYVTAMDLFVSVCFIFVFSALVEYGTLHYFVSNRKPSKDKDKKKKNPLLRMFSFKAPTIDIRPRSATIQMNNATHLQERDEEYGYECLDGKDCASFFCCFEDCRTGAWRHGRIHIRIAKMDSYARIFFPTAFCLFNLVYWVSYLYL
Method in brief: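 Modulator dose–response with each concentration coapplied with GABA EC5. The peak current at GABA EC5 alone was subtracted from all responses, and the EC50 was taken from the fitted curve.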

[7] = target: T1, GABA-A receptor; alpha-1/beta-2/gamma-2 (Homo sapiens); assay: Positive allosteric modulator activity at human alpha1beta2Sgamma2S GABA-A receptor expressed in Xenopus laevis oocytes in presence of EC50 GABA by two electrode voltage-clamp assay; format: cell-based; conditions: Oocyte, filed as positive allosteric modulator
[8] = tested on: Oocyte; assay: Positive allosteric modulator activity at human GABA-A receptor alpha1beta2Sgamma2S H129R mutant expressed in Xenopus laevis oocytes assessed as potentiation of EC10 GABA response by two electrode voltage-clamp assay relative to control; format: cell-based; conditions: filed as positive allosteric modulator; method in brief: as §1
[9] = tested on: Oocyte; assay: Positive allosteric modulator activity at human GABA-A receptor alpha1beta2Sgamma2S Y209Q mutant expressed in Xenopus laevis oocytes assessed as potentiation of EC10 GABA response by two electrode voltage-clamp assay relative to control; format: cell-based; conditions: filed as positive allosteric modulator; method in brief: as §1
[10] = tested on: Oocyte; assay: Positive allosteric modulator activity at human GABA-A receptor alpha1beta2Sgamma2S S297I/N289I/S319I triple mutant expressed in Xenopus laevis oocytes assessed as potentiation of EC10 GABA response by two electrode voltage-clamp assay relative to control; format: cell-based; method in brief: as §1
[11] = tested on: Oocyte; assay: Positive allosteric modulator activity at human GABA-A receptor alpha1beta2Sgamma2S Q88C mutant expressed in Xenopus laevis oocytes assessed as potentiation of EC10 GABA response by two electrode voltage-clamp assay relative to control; format: cell-based; conditions: filed as positive allosteric modulator; method in brief: as §1
[12] = filed as positive allosteric modulator

`CN1CC[C@@]2(O)c3cc(N4CCOCC4)ccc3N(C)[C@@]12c1ccccc1` showed an Activity [1] of -4.8%.
With `CN1CC[C@]2(O)c3cc(C(F)(F)F)ccc3N(C)[C@]12c1ccccc1` the Activity [1, 12] was 108%.
`COc1ccc2c(c1)[C@@]1(O)CCN(C)[C@@]1(c1ccccc1)N2C` showed an Activity [1] of 17%.
With `CN1CC[C@]2(O)c3cc(Br)ccc3N(C)[C@]12c1ccccc1` the Activity [1, 12] was 213% and the Activity [2] was “Active”.
For `CN1CC[C@]2(O)c3ccccc3N(C)[C@]12c1ccccc1` [listing 1 of 2 here], the Activity [3] was 16%, the Activity [1, 12] was 125% and the Activity [4] was 17%.
Work on `Cc1ccc(-c2nc3ccc(C)cn3c2CC(=O)N(C)C)cc1` [ZOLPIDEM] yielded an EC50 [5] of 340 nM.
`CCN(CC)CCN1C(=O)CN=C(c2ccccc2F)c2cc(Cl)ccc21` [FLURAZEPAM] showed an EC50 [5] of 270 nM.
For `CO[C@]12CCN(C)[C@@]1(c1ccccc1)N(C)c1ccccc12`, the Activity [1] was 21%.
`CN1CC[C@]2(O)c3ccccc3N(C)[C@]12c1ccccc1` [listing 2 of 2 here] showed an EC50 [6] of 110000 nM.
In the case of `CN1CC[C@]2(F)c3ccccc3N(C)[C@]12c1ccccc1`, the Activity [1, 12] is reported as 100%.
In the case of `CN1CC[C@]2(O)c3cc(I)ccc3N(C)[C@]12c1ccccc1`, the Activity [1, 12] is reported as 231% and the Activity [2] is reported as “Active”.
With `CN1CC[C@@]2(O)c3ccccc3N(C)[C@@]12c1ccccc1` the Activity [4] was 9.2%.
With `CN1CC[C@@]2(O)c3ccccc3N(C)[C@@]12c1ccc(Br)cc1` the Activity [1, 12] was 155%.
With `CN1c2ccccc2[C@@]2(O)CCN(C(=O)OCc3ccccc3)[C@@]12c1ccccc1` the Activity [1] was 9.6%.
In the case of `COc1ccc([C@@]23N(C)CC[C@]2(O)c2ccccc2N3C)cc1` (racemic), the Activity [1] is reported as “inactive”.
For `CN1c2ccccc2[C@@]2(O)CCN[C@@]12c1ccccc1`, the Activity [1, 12] was 41%.
For `CN1CC[C@]2(O)c3ccccc3N(C)[C@]12c1ccc(Br)cc1`, the Activity [1, 12] was 98%.
For `CN1CC[C@]2(O)c3ccccc3N(C)[C@]12c1ccccc1` (racemic), the Activity [3] was 17%, the Activity [7] was “Active” and the Activity [1, 12] was 62%. The Activity [4] was 28%, the Activity [8] was “Active” and the Activity [9] was “Active”. For the same molecule, the Activity [10] was 1% and the Activity [11] was “Active”.
